Activity calls are given as the source filed them. No cut-off for these calls is given here.
Tests used:
[1] = Binding affinity to HIV-1NL4-3 15N-labeled C-terminal domain CA-SP1-NC at V238 residue cleavage site of Gag-Pol protein harboring W184A/M185A mutant expressed in Escherichia coli by 1H-15N SOFAST-HMQC spectroscopic analysis; set-up: species or system Human immunodeficiency virus 1
Method in brief: (§1)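 300 μM 15N-labelled CA-CTD(W184A/M185A)-SP1-NC in acetate buffer (25 mM Na acetate pH 6.5, 25 mM NaCl, 0.1 mM ZnCl2, 0.1 mM 2-mercaptoethanol, 10% D2O), 303 K, 600 MHz with cryoprobe. Ligand added from ~60 mM DMSO-d6 stock; reference 1H-15N SOFAST-HMQC recorded first. Per-residue Kd from non-linear fit of chemical shift perturbation vs ligand concentration, one-site model plus linear non-specific term.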

[2] = Binding affinity to HIV-1NL4-3 15N-labeled C-terminal domain CA-SP1-NC at V221 residue cleavage site of Gag-Pol protein harboring W184A/M185A mutant expressed in Escherichia coli by 1H-15N SOFAST-HMQC spectroscopic analysis; set-up: species or system Human immunodeficiency virus 1; method in brief: as §1
[3] = Binding affinity to HIV-1NL4-3 15N-labeled C-terminal domain CA-SP1-NC at L231 residue cleavage site of Gag-Pol protein harboring W184A/M185A mutant expressed in Escherichia coli by 1H-15N SOFAST-HMQC spectroscopic analysis; set-up: species or system Human immunodeficiency virus 1; method in brief: as §1
[4] = Binding affinity to HIV-1NL4-3 15N-labeled C-terminal domain CA-SP1-NC at E233 residue cleavage site of Gag-Pol protein harboring W184A/M185A mutant expressed in Escherichia coli by 1H-15N SOFAST-HMQC spectroscopic analysis; set-up: species or system Human immunodeficiency virus 1; method in brief: as §1
[5] = Binding affinity to HIV-1NL4-3 15N-labeled C-terminal domain CA-SP1-NC at M235 residue cleavage site of Gag-Pol protein harboring W184A/M185A mutant expressed in Escherichia coli by 1H-15N SOFAST-HMQC spectroscopic analysis; set-up: species or system Human immunodeficiency virus 1; method in brief: as §1
[6] = Binding affinity to HIV-1NL4-3 15N-labeled C-terminal domain CA-SP1-NC at T257 residue cleavage site of Gag-Pol protein harboring W184A/M185A mutant expressed in Escherichia coli by 1H-15N SOFAST-HMQC spectroscopic analysis; set-up: species or system Human immunodeficiency virus 1; method in brief: as §1
[7] = tested on: Human immunodeficiency virus 1; test: Binding affinity to HIV-1NL4-3 15N-labeled C-terminal domain CA-SP1-NC cleavage site of Gag-Pol protein harboring W184A/M185A mutant expressed in Escherichia coli assessed as change in peak intensity at CA 218 to NC 257 residues by 1H-15N SOFAST-HMQC spectroscopic analysis
Method in brief: (§2)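 1H-15N SOFAST-HMQC of 300 μM 15N-labelled CA-CTD(W184A/M185A)-SP1-NC, without and with ligand. Buffer: 25 mM Na acetate pH 6.5, 25 mM NaCl, 0.1 mM ZnCl2, 0.1 mM 2-mercaptoethanol, 10% D2O. Recorded at 303 K, 600 MHz, cryoprobe. Ligand from ~60 mM DMSO-d6 stock. Control sample held protein plus the same DMSO-d6 amount.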

[8] = tested on: Human immunodeficiency virus 1; test: Binding affinity to HIV-1NL4-3 15N-labeled C-terminal domain CA-SP1-NC cleavage site of Gag-Pol protein harboring W184A/M185A mutant expressed in Escherichia coli assessed as change in resonances at CA 220/225 to 229 and Nc 248 to 253/ 256 residues by 1H-15N SOFAST-HMQC spectroscopic analysis; method in brief: as §2
[9] = tested on: Human immunodeficiency virus 1; test: Binding affinity to HIV-1NL4-3 15N-labeled C-terminal domain CA-SP1-NC cleavage site of Gag-Pol protein harboring W184A/M185A mutant expressed in Escherichia coli assessed as formation of QVT motif at SP1 232 to 239 residues by NMR analysis
[10] = tested on: Human immunodeficiency virus 1; test: Binding affinity to HIV-1NL4-3 15N-labeled C-terminal domain CA-SP1-NC cleavage site of Gag-Pol protein harboring W184A/M185A mutant expressed in Escherichia coli assessed as HetNOE value at SP1 T239 residues by NMR analysis (reference value: -0.324No_unit)
[11] = tested on: Human immunodeficiency virus 1; test: Binding affinity to HIV-1NL4-3 15N-labeled C-terminal domain CA-SP1-NC cleavage site of Gag-Pol protein harboring W184A/M185A mutant expressed in Escherichia coli assessed as change in peak intensity at CA 225 to 229/NC 248 to 251 residues by NMR analysis
[12] = Binding affinity to HIV-1NL4-3 15N-labeled C-terminal domain CA-SP1-NC at S236 residue cleavage site of Gag-Pol protein harboring W184A/M185A mutant expressed in Escherichia coli by 1H-15N SOFAST-HMQC spectroscopic analysis; set-up: species or system Human immunodeficiency virus 1; method in brief: as §1
[13] = tested on: Human immunodeficiency virus 1; test: Binding affinity to HIV-1NL4-3 15N-labeled C-terminal domain CA-SP1-NC cleavage site of Gag-Pol protein harboring W184A/M185A mutant expressed in Escherichia coli assessed as change in chemical shift perturbation at CA 218 to NC 257 residues by 1H-15N SOFAST-HMQC spectroscopic analysis; method in brief: as §2
[14] = Binding affinity to HIV-1NL4-3 15N-labeled C-terminal domain CA-SP1-NC at A232 residue cleavage site of Gag-Pol protein harboring W184A/M185A mutant expressed in Escherichia coli by 1H-15N SOFAST-HMQC spectroscopic analysis; set-up: species or system Human immunodeficiency virus 1; method in brief: as §1
[15] = Binding affinity to HIV-1NL4-3 15N-labeled C-terminal domain CA-SP1-NC at Q237 residue cleavage site of Gag-Pol protein harboring W184A/M185A mutant expressed in Escherichia coli by 1H-15N SOFAST-HMQC spectroscopic analysis; set-up: species or system Human immunodeficiency virus 1; method in brief: as §1
[16] = Binding affinity to HIV-1NL4-3 15N-labeled C-terminal domain CA-SP1-NC at T239 residue cleavage site of Gag-Pol protein harboring W184A/M185A mutant expressed in Escherichia coli by 1H-15N SOFAST-HMQC spectroscopic analysis; set-up: species or system Human immunodeficiency virus 1; method in brief: as §1

## C=C(C)[C@@H]1CC[C@]2(C(=O)NCCN)CC[C@]3(C)[C@@H](CC[C@@H]4[C@@]5(C)CC[C@H](OC(=O)CC(C)(C)C(=O)O)C(C)(C)[C@@H]5CC[C@]43C)[C@@H]12
[1]
  Kd: 204 µM
[2]
  Kd: 670 µM
[3]
  Kd: 678 µM
[4]
  Kd: 237 µM
[5]
  Kd: 235 µM
[6]
  Kd: 308 µM
[7]
  Activity: Active
[8]
  Activity: Active
[9]
  Activity: Active
[10]
  Activity: -0.164
[11]
  Activity: Active
[12]
  Kd: 180 µM
[13]
  Activity: Active
[14]
  Kd: 692 µM
[15]
  Kd: 154 µM
[16]
  Kd: 52.5 µM

From ChEMBL document CHEMBL4706526, “The HIV-1 maturation inhibitor, EP39, interferes with the dynamic helix-coil equilibrium of the CA-SP1 junction of Gag” (Eur J Med Chem, 2020)
